Assay results reported in ChEMBL document CHEMBL2321819, “Design of potent poxvirus inhibitors of the heterodimeric processivity factor required for viral replication” (J Med Chem, 2013).
Activity calls are given as the source filed them. The calls are words filed in the database; no cut-off is given here.

How the values were obtained:
Vaccinia virus [1] = experiment: Antiviral activity against Vaccinia virus WR infected in African green monkey BSC1 cells after overnight incubation by crystal violet staining-based plaque reduction assay; assay type: functional, organism-based; details: Orthopoxvirus vaccinia, BSC-1
BSC-1 [2] = experiment: (§1) Cytotoxicity against African green monkey BSC1 cells after 20 hrs by lactate dehydrogenase assay; assay type: cell-based; details: chlorocebus aethiops, bsc-1, 20 h
Outline: (§2)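 Cytotoxicity in BSC-1 cells was measured by LDH release, with Neutral Red also used. Assays were run in triplicate and repeated at least twice. CC50 was obtained from a variable-slope four-parameter nonlinear regression fit. Values ≥100 μM were called not active.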

BSC-1 [3] = experiment: Inhibition of 5 MOI of Vaccinia virus WR DNA polymerase processivity factor A20NT100-D4 complex coexpressing recombinant L1 protein infected in African green monkey BSC1 cells assessed as reduction in EGFP expression at 100 uM after 8 hrs by fluorescence microscopic analysis; assay type: cell-based
[4] = Selectivity index, ratio of CC50 for African green monkey BSC1 cells to IC50 for Vaccinia virus WR; assay type: functional, BSC-1
Vaccinia virus [5] = experiment: Antiviral activity against 5 MOI of Vaccinia virus WR infected in African green monkey BSC1 cells assessed as decrease in virus-induced cytopathicity at 1 uM after 8 hrs relative to vehicle-treated control; assay type: functional, organism-based; details: Orthopoxvirus vaccinia, BSC-1
BSC-1 [6] = experiment: Inhibition of 1 MOI of Vaccinia virus WR DNA polymerase processivity factor A20NT100-D4 complex infected in African green monkey BSC1 cells assessed as decrease in A4 protein level after 12 hrs by Western blotting analysis; assay type: cell-based
BSC-1 [7] = experiment: Inhibition of 1 MOI of Vaccinia virus WR DNA polymerase processivity factor A20NT100-D4 complex infected in African green monkey BSC1 cells assessed as decrease in E3 protein level at 1 uM after 8 hrs by Western blotting analysis; assay type: cell-based
Vaccinia virus [8] = experiment: Antiviral activity against 5 MOI of Vaccinia virus WR infected in African green monkey BSC1 cells assessed as decrease in virus-induced cytopathicity at 1 uM after 8 hrs relative to cidofovir; assay type: functional, organism-based; details: Orthopoxvirus vaccinia, BSC-1
BSC-1 [9] = experiment: Inhibition of 5 MOI of Vaccinia virus WR DNA polymerase processivity factor A20NT100-D4 complex coexpressing recombinant L1 protein infected in African green monkey BSC1 cells assessed as reduction in EGFP expression at 1 uM after 8 hrs by fluorescence microscopic analysis; assay type: cell-based
BSC-1 [10] = experiment: Inhibition of 1 MOI of Vaccinia virus WR DNA polymerase processivity factor A20NT100-D4 complex infected in African green monkey BSC1 cells assessed as decrease in BrdU incorporation at 1 uM after 4 to 8 hrs by DAPI staining-based confocal microscopic analysis; assay type: cell-based
[11] = as §1; assay type: cell-based, BSC-1; details: chlorocebus aethiops, BSC-1 cells; outline: as §2

Compound | IC50 (Vaccinia virus [1]) [µM] | further results
Cc1ccc2[nH]c(C(=O)OC(C)C)c(Sc3ccc(Cl)cc3)c2c1 | ≥ 100 | –
CCc1ccc2c(Sc3ccc(Cl)c(Cl)c3)c(C(=O)O)[nH]c2c1 | 42 | –
CCc1ccc2c(Sc3cc(Cl)cc(Cl)c3)c(C(=O)O)[nH]c2c1 | 9 | –
CCOC(=O)c1[nH]c2ccc(C)cc2c1Sc1ccc(Cl)cc1 | ≥ 100 | –
Cc1ccc2c(Sc3ccc(Cl)cc3)c(C(=O)O)[nH]c2c1 | 82 | –
Cc1ccc2c(c1)c(Sc1ccc(Cl)cc1)c(C(=O)O)n2C | ≥ 100 | –
Cc1cccc2[nH]c(C(=O)OCc3ccccc3)c(Sc3ccc(Cl)cc3)c12 | ≥ 100 | –
CCCCCCNC(=O)CCc1[nH]c2cc(C)ccc2c1Sc1cc(Cl)cc(Cl)c1 | ≥ 100 | CC50 (BSC-1 [2]): 27 µM
Cc1ccc(Sc2c(C(=O)O)[nH]c3cccc(C)c23)cc1 | ≥ 100 | –
Cc1ccc2c(Sc3ccc(C(=O)O)cc3)c(C(=O)O)[nH]c2c1 | ≥ 100 | –
Nc1ccn(C[C@@H](CO)OCP(=O)(O)O)c(=O)n1 | – | inhibition (BSC-1 [3]): Active
Cc1cccc2c(Sc3ccc(Cl)c(Cl)c3)c(C(=O)O)[nH]c12 | 35 | –
COC(=O)c1[nH]c2cc(C)ccc2c1Sc1cc(Cl)cc(Cl)c1 | ≥ 100 | –
O=C(O)c1[nH]c2cc(F)ccc2c1Sc1ccc(Cl)cc1 | 40 | –
COc1ccc(Sc2c(C(=O)O)[nH]c3cccc(C)c23)cc1 | ≥ 100 | –
Cc1cccc2c(Sc3cc(Cl)c(Cl)cc3Cl)c(C(=O)O)[nH]c12 | 21 | –
O=C(O)c1[nH]c2cc(Cl)ccc2c1Sc1ccc(Cl)cc1 | 47 | –
O=C(O)c1[nH]c2cc(Br)ccc2c1Sc1ccc(Cl)cc1 | 51 | –
Cc1cccc2c(Sc3ccc(Cl)cc3)c(C(=O)O)[nH]c12 | 74 | –
O=C(O)c1[nH]c2ccccc2c1Sc1ccc(Cl)cc1 | ≥ 100 | –

Compound | IC50 (Vaccinia virus [1]) [µM] | further results
COC(=O)c1ccc(Sc2c(C(=O)O)[nH]c3cccc(C)c23)cc1 | ≥ 100 | –
Cc1ccc2c(Sc3cc(Cl)cc(Cl)c3)c(CC(N)=O)[nH]c2c1 | 0.046 | CC50 (BSC-1 [2]): 26 µM; Ratio CC50/IC50 [4]: 570
Cc1ccc2c(Sc3ccccc3)c(C(=O)O)[nH]c2c1 | ≥ 100 | –
Cc1ccc2c(Sc3cccc(Cl)c3)c(C(=O)O)[nH]c2c1 | 51 | –
Cc1ccc(C)c2c(Sc3ccc(Cl)cc3)c(C(=O)O)[nH]c12 | 50 | –
CCOC(=O)c1[nH]c2cccc(C)c2c1Sc1ccc(Cl)cc1 | ≥ 100 | –
COC(=O)c1[nH]c2c(C)cccc2c1Sc1ccc(Cl)cc1 | 23 | –
Cc1ccc2c(Sc3cc(Cl)cc(Cl)c3)c(CCC(N)=O)[nH]c2c1 | 0.042 | Activity (Vaccinia virus [5]): Active; inhibition (BSC-1 [6]): Dose-dependent effect; inhibition (BSC-1 [7]): Active; Activity (Vaccinia virus [8]): Active; inhibition (BSC-1 [9]): Active; CC50 (BSC-1 [2]): 16 µM; inhibition (BSC-1 [10]): Active; Ratio CC50/IC50 [4]: 374
CCn1c(C(=O)O)c(Sc2ccc(Cl)cc2)c2cc(C)ccc21 | 86 | –
CCn1c(C(=O)OC)c(Sc2ccc(Cl)cc2)c2cc(C)ccc21 | 39 | –
CCc1ccc2c(Sc3ccc(Cl)cc3)c(C(=O)O)[nH]c2c1 | 36 | –
COC(=O)c1c(Sc2ccc(Cl)cc2)c2cc(C)ccc2n1C | ≥ 100 | –
Cc1ccc2c(Sc3cc(Cl)cc(Cl)c3)c(C(=O)O)[nH]c2c1 | 7 | CC50 (BSC-1 [2]): 75 µM; Ratio CC50/IC50 [4]: 11
Cc1ccc2c(Sc3ccc(C(F)(F)F)cc3[N+](=O)[O-])c(C(=O)O)[nH]c2c1 | ≥ 100 | –
Cc1ccc2[nH]c(C(=O)O)c(Sc3ccc(Cl)cc3)c2c1 | 46 | –
Cc1ccc2c(Sc3ccc(Br)cc3)c(C(=O)O)[nH]c2c1 | ≥ 100 | –
COC(=O)c1[nH]c2ccc(C)cc2c1Sc1ccc(Cl)cc1 | ≥ 100 | –
Cc1cccc2[nH]c(C(=O)OC(C)C)c(Sc3ccc(Cl)cc3)c12 | ≥ 100 | –
COc1cccc2[nH]c(C(=O)O)c(Sc3ccc(Cl)cc3)c12 | ≥ 100 | –
COC(=O)c1[nH]c2cc(C)ccc2c1Sc1ccccc1 | 10 | –

Compound | IC50 (Vaccinia virus [1]) [µM] | further results
Cc1ccc2c(Sc3ccc(Cl)c(Cl)c3)c(C(=O)O)[nH]c2c1 | 34 | –
Cc1ccc2c(Sc3cccc(F)c3)c(C(=O)O)[nH]c2c1 | 69 | –
Cc1ccc2[nH]c(C(=O)OCc3ccccc3)c(Sc3ccc(Cl)cc3)c2c1 | ≥ 100 | –
Cc1ccc2c(Sc3ccc(C(F)(F)F)cc3)c(C(=O)O)[nH]c2c1 | 33 | –
Cc1ccc2c(Sc3ccc(Cl)cc3Cl)c(C(=O)O)[nH]c2c1 | 37 | –
Cc1ccc2c(Sc3cc(Cl)cc(Cl)c3)c(CCC(=O)O)[nH]c2c1 | 0.244 | CC50 (BSC-1 [2]): 36 µM; Ratio CC50/IC50 [4]: 152
Cc1cccc2[nH]c(C(=O)O)c(Sc3cc(Cl)c(Cl)cc3Cl)c12 | 18 | –
COc1ccc(Sc2c(C(=O)O)[nH]c3cc(C)ccc23)cc1 | ≥ 100 | –
COC(=O)c1[nH]c2cccc(C)c2c1Sc1ccc(Cl)cc1 | 21 | –
Cc1ccc2c(Sc3cc(Cl)cc(Cl)c3)c(CCCC(N)=O)[nH]c2c1 | 0.208 | CC50 at 20 h [11]: ≥ 100 µM
CNC(=O)c1[nH]c2cc(C)ccc2c1Sc1cc(Cl)cc(Cl)c1 | ≥ 100 | –
Cc1ccc(Sc2c(C(=O)O)[nH]c3cc(C)ccc23)cc1 | ≥ 100 | –
Cc1ccc2[nH]c(C(=O)Oc3ccccc3)c(Sc3ccc(Cl)cc3)c2c1 | ≥ 100 | –
O=C(O)c1[nH]c2ccccc2c1Sc1cc(Cl)cc(Cl)c1 | 43 | –
Cc1cccc2[nH]c(C(=O)O)c(Sc3ccc(Cl)cc3)c12 | 86 | –
Cc1cccc2[nH]c(C(=O)Oc3ccccc3)c(Sc3ccc(Cl)cc3)c12 | ≥ 100 | –
COC(=O)c1[nH]c2cc(C)ccc2c1Sc1ccc(Cl)cc1 | 19 | –
Cc1cccc2[nH]c(C(=O)O)c(Sc3ccc([N+](=O)[O-])cc3)c12 | ≥ 100 | –
Cc1ccc2c(Sc3cc(Cl)c(Cl)cc3Cl)c(C(=O)O)[nH]c2c1 | 25 | –
